Assay results of several laboratories.
Lines come from different studies, so protocols differ.
Target: Serine/threonine-protein kinase BRSK1 (BRSK1, Homo sapiens, UniProt Q8TDC3)
One construct used (Q8TDC3 1-778): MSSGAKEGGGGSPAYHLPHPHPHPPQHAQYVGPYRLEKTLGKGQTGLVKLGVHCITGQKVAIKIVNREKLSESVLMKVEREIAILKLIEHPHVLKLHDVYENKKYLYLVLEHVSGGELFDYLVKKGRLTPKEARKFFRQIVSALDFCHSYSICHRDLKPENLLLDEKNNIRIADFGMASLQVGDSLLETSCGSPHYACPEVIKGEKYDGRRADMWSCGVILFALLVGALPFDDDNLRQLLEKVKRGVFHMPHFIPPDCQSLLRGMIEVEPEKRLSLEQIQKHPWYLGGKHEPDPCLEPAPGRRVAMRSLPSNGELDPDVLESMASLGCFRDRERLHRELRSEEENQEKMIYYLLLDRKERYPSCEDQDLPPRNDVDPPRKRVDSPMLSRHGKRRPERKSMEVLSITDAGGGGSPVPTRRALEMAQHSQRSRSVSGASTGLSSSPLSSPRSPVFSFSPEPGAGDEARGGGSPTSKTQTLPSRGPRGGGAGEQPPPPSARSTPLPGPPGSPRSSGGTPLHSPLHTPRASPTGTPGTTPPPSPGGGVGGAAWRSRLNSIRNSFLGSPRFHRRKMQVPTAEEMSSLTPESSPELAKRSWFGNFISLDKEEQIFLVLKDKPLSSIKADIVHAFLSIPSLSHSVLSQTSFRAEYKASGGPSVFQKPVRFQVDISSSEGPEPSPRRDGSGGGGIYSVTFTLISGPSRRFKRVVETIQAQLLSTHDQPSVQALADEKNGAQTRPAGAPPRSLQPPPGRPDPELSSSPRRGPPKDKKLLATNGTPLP

SMILES | observed | method | concentration | remaining binding [%]
CN(c1nccc(-c2cnn3ncccc23)n1)C1CC1 | binding |  | 1 µM | 100
COc1cnc(Nc2cccc(S(N)(=O)=O)c2)nc1N1CCN(c2ccccc2)CC1 | binding | competition with immobilised ligand | 1 µM | 96
Cc1cnc(Nc2ccc(C(=O)N3CCC(N4CCCC4)CC3)cc2)nc1-c1cc2ccccc2s1 | binding | competition with immobilised ligand | 1 µM | 100
O=C(O)[C@@H]1[C@@H](Cn2nnc3ccccc3c2=O)CC[C@H]1C(=O)c1ccc(OCCC2CCOCC2)cc1 | cell-free assay | competition with immobilised ligand | 1 µM | 100
CCN1CCN(Cc2ccc(C(=O)Nc3ccc(C)c(Oc4ccc5c(c4)CC(=O)N5)c3)cc2C(F)(F)F)CC1 | binding | competition with immobilised ligand | 1 µM | 94
CO[C@@H](C)c1c(Nc2ccc([C@@H](N(C)C(=O)C3CCS(=O)(=O)CC3)C(F)(F)F)cc2)cnc2cc(Cl)nn12 | cell-free assay | competition with immobilised ligand | 1 µM | 93
CN(CCCC(F)(F)F)c1nccc(-c2cnn3ncccc23)n1 | binding |  | 1 µM | 100
COc1ccc2c(c1)O[C@H](c1ccc(OC)c(OC)c1)C[C@@H]2NC(=O)C1(c2ccc3c(c2)OC(F)(F)O3)CC1 | cell-free assay | competition with immobilised ligand | 1 µM | 100
CC1CCCN1c1nccc(-c2cnn3ncccc23)n1 (stereo not shown) | binding |  | 1 µM | 95
FC(F)(F)Oc1cccc(-c2cnc3ccc(-c4ccncc4)nn23)c1 | cell-free assay | competition with immobilised ligand | 5 µM | 85
Nc1ncc2c(n1)-c1c([nH]c3ccc(C#CC4CC4)cc13)CCCC2 | binding | competition with immobilised ligand | 1 µM | 87
CC(=O)c1c(NS(C)(=O)=O)c2cc(-c3ccc(Cl)cc3)c(-c3ccc(Cl)cc3Cl)nc2n(C)c1=O | cell-free assay | competition with immobilised ligand | 1 µM | 99
Cc1cnn2ncc(-c3ccnc(N(C)C)n3)c2c1 | binding |  | 1 µM | 81
O=C(c1ccc(Nc2nccc(-c3cc4ccccc4s3)n2)cc1)N1CCC(N2CCCC2)CC1 | binding | competition with immobilised ligand | 1 µM | 61
Cc1c(NC(=O)c2cc(C(N)=O)nc3cc(F)ccc23)c(C(F)(F)F)nn1Cc1ccc(C#N)cc1 | cell-free assay | competition with immobilised ligand | 1 µM | 100
F[C@@H]1CCN(c2nccc(-c3cnn4ncccc34)n2)C1 | binding |  | 1 µM | 100
CN(c1ccnc(CNc2nc(Nc3ccc4c(c3)CC(=O)N4)ncc2C(F)(F)F)n1)S(C)(=O)=O | cell-free assay | competition with immobilised ligand | 1 µM | 43
CNC(=O)[C@@H]1CC[C@@H](n2c(-c3ccc4cnccc4c3)nc3ccc(C(=O)NCc4cccc(C(N)=O)c4)cc32)C1 | binding | competition with immobilised ligand | 1 µM | 100
CS(=O)(=O)c1cc(C2(NC(=O)c3cncc4c3cnn4-c3ccc(F)cc3)CC2)ccn1 | cell-free assay | competition with immobilised ligand | 1 µM | 74
C[C@H]1CCN(c2nccc(-c3cnn4ncccc34)n2)C1 | binding |  | 1 µM | 98
O=C(c1ccc(Nc2ncc(Cl)c(-c3ccc(Cl)s3)n2)cc1)N1CCC(N2CCCC2)CC1 | binding | competition with immobilised ligand | 1 µM | 57
O=C(Nc1c[nH]nc1C(=O)NC1CCNCC1)c1cc(F)cc(F)c1 | binding | competition with immobilised ligand | 1 µM | 89
